According to ChEMBL document CHEMBL1126685, “Bronchodilator activity of xanthine derivatives substituted with functional groups at the 1- or 7-position” (J Med Chem, 1993):

Experiments:
[1] = molecular target: T1, Adenosine receptor A1 (Cavia porcellus, UniProt P47745); assay: Binding affinity against adenosine A1 receptor of cerebral cortex using [3H]CPX as a radioligand; assay type: tissue-based
T1 sequence (P47745 whole entry): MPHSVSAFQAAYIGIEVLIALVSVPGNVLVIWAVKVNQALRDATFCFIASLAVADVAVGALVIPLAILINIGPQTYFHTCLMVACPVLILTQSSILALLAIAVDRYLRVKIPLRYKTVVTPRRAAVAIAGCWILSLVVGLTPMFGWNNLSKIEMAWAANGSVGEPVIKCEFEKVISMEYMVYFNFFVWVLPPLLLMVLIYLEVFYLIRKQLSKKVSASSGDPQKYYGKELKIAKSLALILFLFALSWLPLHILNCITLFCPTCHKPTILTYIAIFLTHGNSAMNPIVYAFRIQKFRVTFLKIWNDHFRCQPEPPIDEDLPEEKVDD

[2] = species: Cavia porcellus; assay: Effective concentration required in vitro for tracheal muscle (from male Hartley guinea pigs) relaxation; assay type: functional; settings: Trachea
In short: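 Tracheal ring chains from male Hartley guinea pigs (300–500 g), 37 °C Krebs-Henseleit pH 7.4, 95% O2–5% CO2, 0.5 g tension, spontaneous tone; cumulative compound addition, isotonic recording.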

[3] = species: Cavia porcellus; assay: Effective concentration required in vitro for heart stimulation (right atrium) in guinea pig; assay type: functional; settings: Cardiac atrium
In short: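 Isolated right atrium of male Hartley guinea pigs, 25 °C Krebs-Henseleit gassed 95% O2–5% CO2, 0.5 g tension; cumulative concentrations; beating rate via cardiometer triggered by isometric contraction. EC15 = concentration raising rate 15% above unstimulated; 3–5 experiments.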

[4] = Bronchoselectivity expressed as ratio of stimulatory activity in the right atrium (EC15) to relaxant activity in the tracheal muscle (EC50); assay type: functional, Cardiac atrium
[5] = molecular target: cyclic AMP phosphodiesterase (guinea pig); assay: Inhibition of cyclic AMP-phosphodiesterase ( PDE) in the supernatant of tracheal muscle homogenate
[6] = molecular target: Adenosine A2 receptor (guinea pig); assay: Binding affinity against adenosine A2 receptor of striatal membrane using [3H]CGS-21680 as a radioligand
[7] = system: Cavia porcellus; assay: Bronchodilatory effect, 50% inhibition of spasmogen-induced response in male Hartley guinea pigs on intraduodenal administration; assay type: functional
In short: (§1)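 Urethane-anesthetized (1.5 g/kg ip), ventilated male Hartley guinea pigs; compound suspended in 0.5% carboxymethylcellulose given intraduodenally 5 min before iv acetylcholine 40 μg/kg (jugular, every 15 min, after three stable responses); Konzett–Rossler overflow bronchospasm and carotid-pulse heart rate followed 110 min.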

[8] = system: Cavia porcellus; assay: Positive chronotropic effect, 15% increase in heart rate of male Hartley guinea pigs on intraduodenal administration (mean of 3-5 animals); assay type: functional; in short: as §1
[9] = Bronchoselectivity, ratio of positive chronotropic action (ED15) to bronchodilator action (ED50); assay type: functional

| Structure (SMILES) | Ki [1] | EC50 [2] | EC15 [3] | Selectivity [4] | Ki [5] | Ki [6] | ED50 [7] | ED15 [8] | Selectivity [9] |
| --- | --- | --- | --- | --- | --- | --- | --- | --- | --- |
| CCCn1c(=O)n(CCC(C)=O)c(=O)c2[nH]cnc21 | 11.2 µM | 3.5 µM | 27 µM | 7.7 | 13 µM | 144 µM | – | – | – |
| CCCn1c(=O)n(CCCCC(C)=O)c(=O)c2[nH]cnc21 | 23.1 µM | 0.06 µM | 3.6 µM | 62 | 16.4 µM | – | 2.55 mg/kg | 13.5 mg/kg | 5.3 |
| CCCn1c(=O)n(CCCN(C)C)c(=O)c2[nH]cnc21 | 43.2 µM | 20.5 µM | > 100 µM | 4.9 | 92 µM | > 200 µM | – | – | – |
| CCCn1c(=O)n(C)c(=O)c2c1ncn2CCOC | 12.4 µM | 36.1 µM | > 100 µM | 2.8 | 72.7 µM | 58.7 µM | – | – | – |
| CCCn1c(=O)n(C)c(=O)c2c1ncn2CCO | 41.4 µM | 31.8 µM | > 100 µM | 3.1 | 28.7 µM | > 200 µM | – | – | – |
| CCCn1c(=O)n(C)c(=O)c2c1ncn2CCC#N | 88.6 µM | 27.6 µM | > 100 µM | 3.6 | 46 µM | > 200 µM | – | – | – |
| CCCn1c(=O)n(C)c(=O)c2c1ncn2CC | – | – | > 100 µM | – | – | – | – | – | – |
| CCCn1c(=O)n(CC)c(=O)c2[nH]cnc21 | – | 1.3 µM | 6.1 µM | 4.7 | – | 3.9 µM | – | – | – |
| C=CCn1cnc2c1c(=O)n(C)c(=O)n2CCC | 15.4 µM | 11.2 µM | 22.4 µM | – | – | – | – | – | – |
| CCCn1c(=O)n(CCC#N)c(=O)c2[nH]cnc21 | 15.9 µM | 1.7 µM | 4.3 µM | 2.5 | 40.8 µM | 162 µM | – | – | – |
| CCCn1c(=O)n(CCOC)c(=O)c2[nH]cnc21 | 2.5 µM | 0.7 µM | 6.3 µM | 9 | 8.2 µM | 21.6 µM | – | – | – |
| CCCn1c(=O)n(C)c(=O)c2c1ncn2CC(=O)O | > 200 µM | > 100 µM | > 100 µM | – | – | – | – | – | – |
| CCCn1cnc2c1c(=O)n(C)c(=O)n2CCC | – | 5 µM | > 100 µM | 20 | – | 43.8 µM | 27.5 mg/kg | > 100 mg/kg | > 3.6 |
| CC(=O)CCCCn1c(=O)c2c(ncn2C)n(C)c1=O [PENTOXIFYLLINE] | 180 µM | 28.3 µM | 52.4 µM | – | – | – | 43 mg/kg | 39.4 mg/kg | – |
| CCCn1c(=O)n(CCC(=O)O)c(=O)c2[nH]cnc21 | > 200 µM | 21.2 µM | > 100 µM | 4.7 | 60 µM | > 200 µM | – | – | – |
| CCCn1c(=O)n(C)c(=O)c2c1ncn2CCC(C)=O | 30 µM | 12.2 µM | > 100 µM | 8.2 | 32.8 µM | > 200 µM | – | – | – |
| CCCn1c(=O)n(CCO)c(=O)c2[nH]cnc21 | 50 µM | 0.51 µM | 2 µM | 3.9 | 14.1 µM | > 200 µM | – | – | – |
| Cn1c(=O)c2nc[nH]c2n(C)c1=O.O [THEOPHYLLINE] | – | – | 62 µM | – | – | – | – | 20.2 mg/kg | – |
| CCCn1c(=O)n(CCC(N)=O)c(=O)c2[nH]cnc21 | 31.5 µM | 13.1 µM | 31.2 µM | 2.4 | 56.3 µM | > 200 µM | – | – | – |
